Reference: PubChem BioAssay AID624466 (The Scripps Research Institute Molecular Screening Center, 2012)
Hit rate of the full screen: of about 360,000 compounds, about 5,400 (1.5%) were called active.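 How the source made its calls: active means inhibition above a per-plate cutoff, the mean inhibition of test compounds on that plate plus 3 SD (cut at about 49% in these data); inactive means the rest.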 For the sample, actives were picked, then their nearest neighbours and some compounds at random.

What follows are molecules tested against Trace amine-associated receptor 1 (Homo sapiens) (UniProt Q96RJ0) (assay: blockers of beta-PEA-driven TAAR1 calcium signal – Fluo-8 calcium fluorescence, CHO RD-HGA16 cells, primary screen (AID 624466;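 further: 0% = DMSO plus EC80 beta-PEA response and 100% = DMSO alone without agonist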)). Conditions: CHO RD-HGA16 TAAR1, Fluo-8 calcium fluorescence, antagonist; at 3 µM; active compounds read high.
Sequence of Trace amine-associated receptor 1 (Homo sapiens) (Q96RJ0 whole entry, looked up): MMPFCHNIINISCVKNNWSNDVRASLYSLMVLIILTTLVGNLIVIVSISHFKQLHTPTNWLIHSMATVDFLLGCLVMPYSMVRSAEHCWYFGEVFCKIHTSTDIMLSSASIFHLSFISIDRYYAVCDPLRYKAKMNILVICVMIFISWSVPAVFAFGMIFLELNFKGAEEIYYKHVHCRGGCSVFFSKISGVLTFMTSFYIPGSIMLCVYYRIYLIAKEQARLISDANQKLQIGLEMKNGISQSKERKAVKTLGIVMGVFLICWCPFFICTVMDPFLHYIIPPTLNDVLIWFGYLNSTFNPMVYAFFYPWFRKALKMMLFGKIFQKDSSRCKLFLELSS
Summary of the method: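 Test system: CHO RD-HGA16 cells bearing hTAAR1 | Reagent: β-PEA, EC80 | Compound dosing: 3 µM, single point | Schedule: Dye loading 75 min at 37 °C, then 30 min room temperature | Signal: Calcium fluorescence with Fluo-8 | Evaluation: Percent inhibition of PEA-evoked calcium signal, max/basal emission ratio | Control set: DMSO-only wells and EC80 β-PEA-stimulated wells | Repeats: Singlicate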
For `O=C(c1ccco1)N1CCN(C(=O)C2CCCN(S(=O)(=O)c3cccc4nsnc34)C2)CC1` (stereo not drawn), the inhibition was 8.68% (inactive).
With `CCC(C(=O)Nc1c(C)cccc1C)n1c(-c2cc(C)cs2)nc2ccccc21` (stereo not drawn) the inhibition was -17.6% (inactive).
With `COc1ccccc1NC(=O)/C=C/C(N)=O` the inhibition was -1.16% (inactive).
With `COc1ccc(NS(=O)(=O)c2ccc(C(=O)Nc3c(C)n(C)n(-c4ccccc4)c3=O)cc2)cc1` the inhibition was -27.9% (inactive).
For `CC(C)N1C(=O)c2ccccc2NC(=O)C1C(=O)NCc1cccs1` (stereo not drawn), the inhibition was -8.37% (inactive).
With `O=C(NCCc1c[nH]c2ccccc12)C1CCN(Cc2ccc(Br)cc2)CC1` the inhibition was 2.79% (inactive).
With `O=C(O)C1CCCN(S(=O)(=O)c2cccc3cccnc23)C1` (stereo not drawn) the inhibition was -9.13% (inactive).
With `COC(=O)[C@]12C[C@H](CC(=O)NCc3ccc(C)o3)C(=O)N(CCC3=CCCCC3)C1=C[C@H](C(C)(C)C)O[C@@H]2C` the inhibition was -24.7% (inactive).
For `COc1ccc(Br)cc1S(=O)(=O)N1CCN=C1C`, the inhibition was -4.85% (inactive).
With `O=C(Cc1ccc(Cl)cc1)NC(=S)Nc1ccccc1O` the inhibition was 104% (active).
With `CSc1ccc(C#N)cc1NC(=O)c1ccc(Cl)cc1` the inhibition was -1.99% (inactive).
For `N#Cc1ccc(OCCCN2CCC(C(O)(c3ccccc3)c3ccccc3)CC2)c(F)c1`, the inhibition was 18.2% (inactive).
`CC[C@H](C)[C@H]1CNC(=O)C(=O)N1CC1CCN(CCc2ccc(OC)c(OC)c2)CC1` was tested, and the inhibition was 9.23% (inactive).
`CN(CCc1ccccn1)C1CCCN(S(=O)(=O)c2ccccc2Cl)C1` (stereo not drawn) was tested, and the inhibition was -19.7% (inactive).
For `CCNS(=O)(=O)c1ccc(CCC(=O)N2CCN(c3cc(Cl)ccc3C)CC2)cc1`, the inhibition was 65.9% (active).
For `COc1ccccc1CC1(C)C(=O)Nc2ccc(OC(F)(F)F)cc21` (stereo not drawn), the inhibition was -12.2% (inactive).
For `COCCCn1cc(CN2CC(N(C)C)CS2(=O)=O)nn1` (stereo not drawn), the inhibition was -29.3% (inactive).
With `O=C(NCc1cccc(Cl)c1)C1CCN(c2nnc(N3CCCC3=O)s2)CC1` the inhibition was 1.44% (inactive).
For `Nc1nc2c(Br)ccc(Br)c2cc1C(=O)NCCc1ccccc1`, the inhibition was -14% (inactive).
For `O=C(Nc1ccccc1)C1CC(=O)n2c(nc3ccccc32)N1` (stereo not drawn), the inhibition was -8.36% (inactive).
With `COCCNC(=S)Nc1cc(S(=O)(=O)N2CCOCC2)ccc1N1CCCCC1` the inhibition was -23.6% (inactive).
For `O=[N+]([O-])c1cc([N+](=O)[O-])c2cccnc2c1O`, the inhibition was 2.43% (inactive).
`COc1ccc(CNC(=O)C(c2ccc(O)cc2)N(Cc2ccco2)C(=O)c2snc(C(N)=O)c2N)cc1` (stereo not drawn) was tested, and the inhibition was 65% (active).
With `CC(=O)n1cc([C@H]2C=C(C(=O)N3CCOCC3)O[C@@H](OCc3ccc(CO)cc3)C2)c2ccccc21` the inhibition was 51.8% (active).
For `CCN1CCN(c2nc(Nc3cc(OC)ccc3OC)nc(Nc3cc(OC)ccc3OC)n2)CC1`, the inhibition was -14.1% (inactive).
`COc1ccc(C(=O)Nc2nc(-c3ccc(S(=O)(=O)N4CCOCC4)cc3)cs2)cc1` was tested, and the inhibition was 60.4% (active).
`CCCCCCCCN1C(=O)[C@H](CC(=O)NCC23CC4CC(CC(C4)C2)C3)C[C@@]2(C(=O)OC)CCCCC=C12` was tested, and the inhibition was -15.3% (inactive).
`Cc1ccc(F)c(S(=O)(=O)NC(=O)C2(C)CCN2C(=O)CCc2cccs2)c1` (stereo not drawn) was tested, and the inhibition was -14.2% (inactive).
With `CC(=O)c1ccc(N2CCN(C(=O)c3ccc4nc[nH]c4c3)CC2)cc1` the inhibition was -29.8% (inactive).
In the case of `Cc1[nH]c2ccccc2c1C(=O)c1cc([C@H](NC(=O)OC(C)(C)C)C(C)C)sc1N`, the inhibition is reported as -5.4% (inactive).
With `COC(=O)[C@]12CCCCC=C1N(Cc1ccc3c(c1)OCO3)C(=O)[C@H](CC(=O)NCc1cccs1)C2` the inhibition was 21.1% (inactive).
With `NS(=O)(=O)c1ccc(NC(=O)COC(=O)c2c3c(nc4ccccc24)/C(=C\c2ccc4c(c2)OCO4)CCC3)cc1` the inhibition was 6.15% (inactive).
In the case of `COC(=O)C1=C(C(=O)OC)C2C=C(C(C)C)C1C(=O)C2(C)O` (stereo not drawn), the inhibition is reported as -37.3% (inactive).
`CC(C)(C)OC(=O)NCCCCCNC(=O)c1[nH]cnc1C(=O)Nc1nccs1` was tested, and the inhibition was 38.9% (inactive).
In the case of `O=C(CN1CCCSc2ccccc21)N1CCN(S(=O)(=O)c2ccccc2)CC1`, the inhibition is reported as 18.8% (inactive).
`Cc1ccc(-c2cc(=O)[nH]c(NCc3ccccc3)n2)cc1` was tested, and the inhibition was -9.41% (inactive).
`CCOC(=O)C1=CN(Cc2ccc(Br)cc2)S(=O)(=O)N(C)C1C` (stereo not drawn) was tested, and the inhibition was 17.8% (inactive).
`O=C(CNC(c1ccccc1)c1ccccc1)Nc1ccc(F)cc1` was tested, and the inhibition was -11.9% (inactive).
For `Cc1nc(N2CCOCC2)c2c(C)c(C(=O)Nc3ccc(C(F)(F)F)cc3)sc2n1`, the inhibition was 15.7% (inactive).
In the case of `O=C(Nc1cccc(F)c1)c1coc(=O)c(Br)c1`, the inhibition is reported as -5.62% (inactive).
With `COc1ccc(OC)c(CN2C(=O)CCC2(C)c2nnnn2Cc2ccccc2)c1` (stereo not drawn) the inhibition was -20.4% (inactive).
`Cc1onc(-c2c(F)cccc2Cl)c1C(=O)Nc1cccc(S(=O)(=O)N2CCCCC2)c1` was tested, and the inhibition was 60.4% (active).
In the case of `Cc1nnc(SCC(=O)NC(=O)NC2CCCC2)n1N`, the inhibition is reported as -8.31% (inactive).
